Source: ChEMBL document CHEMBL1148187, “Modified taxols, 9. Synthesis and biological evaluation of 7-substituted photoaffinity analogues of taxol” (J Nat Prod, 1993)
The source made the active and inactive calls. The calls are words filed in the database; no cut-off is given here.

Columns and labels:
[1] = Inhibition of bovine brain tubulin depolymerization after 20 mins by turbidimetry; parameters: species or system Bos taurus
Outline: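 Purified bovine brain tubulin 10 μM (1.0 mg/ml) in 1.0 M monosodium glutamate (pH 6.6), 50 μM GTP, 4% DMSO, with varying analogue concentrations. Temperature jump 0 to 37°, held about 20 min, then reverse jump to 0°. Maximum depolymerization rate read as fall in A350 or A420. IC50 interpolated; at least three independent determinations.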

Bos taurus [2] = species: Bos taurus; experiment: Induction of bovine brain tubulin polymerization at 40 uM by turbidimetry in presence of 4-morpholine-ethanesulfonate
Outline: (§1)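 Low ionic strength turbidimetry at 350 or 420 nm: 10 μM purified bovine brain tubulin in 0.1 M 4-morpholine-ethanesulfonate (pH 6.9), 0.5 mM MgCl2, 100 μM GTP, 4% DMSO. Baseline at 0°, then temperature stepped to 15° and 37°.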

Bos taurus [3] = species: Bos taurus; experiment: Induction of bovine brain tubulin depolymerization at 10 uM by turbidimetry in presence of glutamate
Outline: (§2)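 Turbidimetry at 350 or 420 nm of 10 μM purified bovine brain tubulin in 1.0 M monosodium glutamate (pH 6.6), 50 μM GTP, 4% DMSO. Baseline at 0°, then stepped temperatures: 15°, 37°, then down to 10° and 0° to follow depolymerization.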

Bos taurus [4] = species: Bos taurus; experiment: Induction of bovine brain tubulin polymerization at 10 uM at 0 degC by turbidimetry at lower temperature in presence of glutamate; conditions: in the assay text read “at 15 degC” for “at 0 degC”; outline: as §2
Bos taurus [5] = species: Bos taurus; experiment: Induction of bovine brain tubulin polymerization at 10 uM by turbidimetry at 37 degC in presence of 4-morpholine-ethanesulfonate; outline: as §1
Bos taurus [6] = species: Bos taurus; experiment: Induction of bovine brain tubulin polymerization at 10 uM by turbidimetry at 15 degC in presence of 4-morpholine-ethanesulfonate
Outline: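 Purified bovine brain tubulin at 10 μM (1.0 mg/ml) in 0.1 M 4-morpholine-ethanesulfonate (pH 6.9) with 0.5 mM MgCl2, 100 μM GTP, 4% (v/v) DMSO, and agent at 10 μM. Baseline was read at 0°, the controller was then set to 15°, and later temperature steps followed. Polymerization was followed by turbidity at 350 or 420 nm.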

| IC50 [1] [µM] | Activity (Bos taurus [2]) | Activity (Bos taurus [3]) [%] | Activity (Bos taurus [4]) | Activity (Bos taurus [5]) | Activity (Bos taurus [6]) | Structure (SMILES) |
| --- | --- | --- | --- | --- | --- | --- |
| 0.65 | inactive | – | – | – | – | CC(=O)O[C@H]1C(=O)[C@]2(C)[C@@H](OC(=O)c3ccccc3)C[C@H]3OC[C@@]3(OC(C)=O)[C@H]2[C@H](OC(=O)c2ccccc2)[C@]2(O)C[C@H](OC(=O)[C@H](O)[C@@H](NC(=O)c3ccccc3)c3ccccc3)C(C)=C1C2(C)C [PACLITAXEL C7 BENZOIC ACID ESTER] |
| 0.42 | – | < 50 | Active | Active | inactive | CC(=O)O[C@H]1C(=O)[C@@]2(C)[C@H]([C@H](OC(=O)c3ccccc3)[C@]3(O)C[C@H](OC(=O)[C@H](O)[C@@H](NC(=O)c4ccccc4)c4ccccc4)C(C)=C1C3(C)C)[C@]1(OC(C)=O)CO[C@@H]1C[C@@H]2O [PACLITAXEL] |
